In brackets after ≈: the same amount, converted by molar mass.
What was measured:
[1] = Drug metabolism in mouse liver microsomes after 20 mins; assay type: ADME, Microsome; conditions: read-out: Drug metabolism
Summary of the method: (§1)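 Liver microsomes (human or mouse) incubated with compound for 20 min; %lability reported as % of compound metabolized.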

[2] = Equilibrium solubility of the compound in phosphate buffer at pH 7.4 after 16 hrs by HPLC analysis; assay type: physicochemical
[3] = Drug metabolism in human liver microsomes after 20 mins; assay type: ADME, Microsome; conditions: read-out: Drug metabolism; summary of the method: as §1
[4] = biological target: Phosphatidylinositol 4,5-bisphosphate 3-kinase catalytic subunit alpha isoform (Homo sapiens, UniProt P42336); assay: Inhibition of PI3Kalpha
Sequence of Phosphatidylinositol 4,5-bisphosphate 3-kinase catalytic subunit alpha isoform (P42336 whole entry, canonical isoform): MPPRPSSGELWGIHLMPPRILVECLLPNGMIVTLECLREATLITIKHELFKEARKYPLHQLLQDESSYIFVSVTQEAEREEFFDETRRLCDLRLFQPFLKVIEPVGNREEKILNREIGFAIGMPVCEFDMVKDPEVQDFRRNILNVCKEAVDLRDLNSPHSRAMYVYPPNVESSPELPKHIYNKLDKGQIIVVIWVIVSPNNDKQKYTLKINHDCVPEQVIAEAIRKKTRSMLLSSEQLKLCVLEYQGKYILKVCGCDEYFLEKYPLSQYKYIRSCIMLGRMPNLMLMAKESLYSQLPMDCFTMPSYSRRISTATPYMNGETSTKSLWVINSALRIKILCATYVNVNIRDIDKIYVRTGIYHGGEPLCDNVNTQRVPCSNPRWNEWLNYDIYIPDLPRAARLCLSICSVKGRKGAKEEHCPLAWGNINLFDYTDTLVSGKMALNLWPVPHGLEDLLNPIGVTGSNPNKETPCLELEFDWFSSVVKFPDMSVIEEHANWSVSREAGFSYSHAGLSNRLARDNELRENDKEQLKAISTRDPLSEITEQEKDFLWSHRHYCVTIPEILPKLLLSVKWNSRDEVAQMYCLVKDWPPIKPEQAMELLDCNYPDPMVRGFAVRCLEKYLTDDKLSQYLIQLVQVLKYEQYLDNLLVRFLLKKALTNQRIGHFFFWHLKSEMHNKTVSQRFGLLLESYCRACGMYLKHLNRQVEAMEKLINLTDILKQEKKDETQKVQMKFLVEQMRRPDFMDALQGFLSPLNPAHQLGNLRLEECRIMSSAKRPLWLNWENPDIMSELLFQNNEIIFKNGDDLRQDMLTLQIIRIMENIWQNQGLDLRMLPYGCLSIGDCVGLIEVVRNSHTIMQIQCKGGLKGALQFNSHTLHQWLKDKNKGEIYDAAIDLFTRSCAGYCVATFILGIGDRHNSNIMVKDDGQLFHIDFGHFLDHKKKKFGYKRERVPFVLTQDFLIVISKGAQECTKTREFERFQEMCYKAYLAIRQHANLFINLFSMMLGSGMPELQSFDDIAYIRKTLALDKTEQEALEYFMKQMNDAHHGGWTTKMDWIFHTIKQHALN

Cytochrome P450 3A4 = Cytochrome P450 3A4 (Homo sapiens, UniProt P08684); assay: Inhibition of human recombinant CYP3A4; assay type: ADME
Sequence of Cytochrome P450 3A4 (P08684 whole entry, canonical isoform): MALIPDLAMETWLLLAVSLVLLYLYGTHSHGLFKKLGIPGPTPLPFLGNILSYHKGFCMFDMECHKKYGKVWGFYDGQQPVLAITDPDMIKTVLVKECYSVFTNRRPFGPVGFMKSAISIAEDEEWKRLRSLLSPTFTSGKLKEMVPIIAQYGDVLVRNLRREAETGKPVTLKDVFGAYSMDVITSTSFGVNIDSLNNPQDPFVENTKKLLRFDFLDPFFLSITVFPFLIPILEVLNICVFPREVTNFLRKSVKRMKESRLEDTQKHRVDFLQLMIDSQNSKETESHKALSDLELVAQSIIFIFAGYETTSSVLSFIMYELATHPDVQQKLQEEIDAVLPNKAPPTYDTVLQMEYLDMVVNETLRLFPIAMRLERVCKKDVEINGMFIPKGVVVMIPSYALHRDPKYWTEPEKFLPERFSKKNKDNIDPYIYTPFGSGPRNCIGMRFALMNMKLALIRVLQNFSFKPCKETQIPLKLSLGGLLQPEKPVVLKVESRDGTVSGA

[5] = biological target: Phosphatidylinositol 4,5-bisphosphate 3-kinase catalytic subunit beta isoform (Homo sapiens, UniProt P42338); assay: Inhibition of PI3Kbeta
Sequence of Phosphatidylinositol 4,5-bisphosphate 3-kinase catalytic subunit beta isoform (P42338 whole entry, canonical isoform): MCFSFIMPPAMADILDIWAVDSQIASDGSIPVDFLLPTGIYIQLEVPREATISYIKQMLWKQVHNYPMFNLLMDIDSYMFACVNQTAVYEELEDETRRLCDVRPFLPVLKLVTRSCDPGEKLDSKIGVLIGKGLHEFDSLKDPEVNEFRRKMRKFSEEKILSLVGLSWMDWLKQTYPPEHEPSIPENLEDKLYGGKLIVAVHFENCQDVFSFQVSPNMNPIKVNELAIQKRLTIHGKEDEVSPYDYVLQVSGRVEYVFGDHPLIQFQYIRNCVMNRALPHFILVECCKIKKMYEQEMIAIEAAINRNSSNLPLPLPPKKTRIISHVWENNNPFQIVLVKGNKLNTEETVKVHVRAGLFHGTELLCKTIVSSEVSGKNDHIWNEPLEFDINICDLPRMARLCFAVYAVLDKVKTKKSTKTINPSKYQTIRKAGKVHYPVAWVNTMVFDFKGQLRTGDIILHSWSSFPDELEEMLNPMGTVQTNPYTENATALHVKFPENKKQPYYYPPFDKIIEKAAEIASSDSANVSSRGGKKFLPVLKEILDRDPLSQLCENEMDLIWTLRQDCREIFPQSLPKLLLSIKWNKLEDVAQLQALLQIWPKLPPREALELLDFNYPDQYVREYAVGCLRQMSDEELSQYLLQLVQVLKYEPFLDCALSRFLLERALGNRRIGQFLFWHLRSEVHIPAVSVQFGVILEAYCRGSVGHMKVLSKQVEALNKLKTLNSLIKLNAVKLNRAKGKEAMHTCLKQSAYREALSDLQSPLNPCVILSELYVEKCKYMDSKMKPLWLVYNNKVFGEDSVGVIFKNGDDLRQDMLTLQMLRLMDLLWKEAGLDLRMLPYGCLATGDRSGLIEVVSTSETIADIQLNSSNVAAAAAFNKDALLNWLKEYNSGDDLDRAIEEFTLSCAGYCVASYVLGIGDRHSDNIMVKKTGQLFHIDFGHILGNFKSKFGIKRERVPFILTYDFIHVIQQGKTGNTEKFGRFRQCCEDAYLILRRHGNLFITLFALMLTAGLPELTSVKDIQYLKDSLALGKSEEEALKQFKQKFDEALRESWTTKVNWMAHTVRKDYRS

[6] = biological target: T1, Phosphatidylinositol 4,5-bisphosphate 3-kinase catalytic subunit delta isoform (Homo sapiens, UniProt O00329); assay: Inhibition of PI3Kdelta
T1 sequence (O00329 whole entry): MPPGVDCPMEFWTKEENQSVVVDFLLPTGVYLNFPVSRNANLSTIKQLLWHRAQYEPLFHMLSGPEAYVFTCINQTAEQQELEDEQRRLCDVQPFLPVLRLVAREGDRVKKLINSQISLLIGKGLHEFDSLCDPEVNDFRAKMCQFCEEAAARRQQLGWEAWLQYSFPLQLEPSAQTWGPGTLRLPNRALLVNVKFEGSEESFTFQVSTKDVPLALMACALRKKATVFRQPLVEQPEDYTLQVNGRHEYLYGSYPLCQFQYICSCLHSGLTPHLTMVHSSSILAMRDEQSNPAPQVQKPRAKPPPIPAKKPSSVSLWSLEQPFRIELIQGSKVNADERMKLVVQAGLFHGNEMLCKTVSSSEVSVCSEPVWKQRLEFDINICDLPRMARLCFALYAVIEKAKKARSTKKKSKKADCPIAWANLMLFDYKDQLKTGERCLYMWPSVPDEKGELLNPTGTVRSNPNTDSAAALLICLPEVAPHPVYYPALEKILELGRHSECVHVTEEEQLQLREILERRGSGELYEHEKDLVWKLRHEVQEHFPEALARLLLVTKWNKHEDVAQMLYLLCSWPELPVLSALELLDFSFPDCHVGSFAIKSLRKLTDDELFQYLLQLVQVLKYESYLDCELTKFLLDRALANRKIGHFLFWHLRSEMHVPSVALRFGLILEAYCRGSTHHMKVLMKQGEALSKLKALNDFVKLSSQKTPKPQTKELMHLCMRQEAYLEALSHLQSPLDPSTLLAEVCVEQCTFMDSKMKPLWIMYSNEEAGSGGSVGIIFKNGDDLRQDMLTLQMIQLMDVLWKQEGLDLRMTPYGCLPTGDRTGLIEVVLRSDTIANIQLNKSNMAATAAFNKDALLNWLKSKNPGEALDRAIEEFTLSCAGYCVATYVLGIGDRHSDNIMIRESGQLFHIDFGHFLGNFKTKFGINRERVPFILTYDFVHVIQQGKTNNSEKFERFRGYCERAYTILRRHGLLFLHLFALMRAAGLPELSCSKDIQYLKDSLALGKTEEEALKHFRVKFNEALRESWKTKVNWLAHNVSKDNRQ

[7] = Inhibition of Akt phosphorylation at S473 in PTEN deficient human PC3 cells; assay type: cell-based; conditions: PC-3
[8] = Apparent permeability across human Caco2/TC7 cells; assay type: ADME, cell-based; conditions: Caco-2
Summary of the method: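 Caco-2 TC7 clone monolayers; transport measured in both apical-to-basolateral and basolateral-to-apical directions, giving Papp (nm/s) and an efflux ratio.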

[9] = biological target: Phosphatidylinositol 4,5-bisphosphate 3-kinase catalytic subunit gamma isoform (Homo sapiens, UniProt P48736); assay: Inhibition of PI3Kgamma
Sequence of Phosphatidylinositol 4,5-bisphosphate 3-kinase catalytic subunit gamma isoform (P48736 whole entry, canonical isoform): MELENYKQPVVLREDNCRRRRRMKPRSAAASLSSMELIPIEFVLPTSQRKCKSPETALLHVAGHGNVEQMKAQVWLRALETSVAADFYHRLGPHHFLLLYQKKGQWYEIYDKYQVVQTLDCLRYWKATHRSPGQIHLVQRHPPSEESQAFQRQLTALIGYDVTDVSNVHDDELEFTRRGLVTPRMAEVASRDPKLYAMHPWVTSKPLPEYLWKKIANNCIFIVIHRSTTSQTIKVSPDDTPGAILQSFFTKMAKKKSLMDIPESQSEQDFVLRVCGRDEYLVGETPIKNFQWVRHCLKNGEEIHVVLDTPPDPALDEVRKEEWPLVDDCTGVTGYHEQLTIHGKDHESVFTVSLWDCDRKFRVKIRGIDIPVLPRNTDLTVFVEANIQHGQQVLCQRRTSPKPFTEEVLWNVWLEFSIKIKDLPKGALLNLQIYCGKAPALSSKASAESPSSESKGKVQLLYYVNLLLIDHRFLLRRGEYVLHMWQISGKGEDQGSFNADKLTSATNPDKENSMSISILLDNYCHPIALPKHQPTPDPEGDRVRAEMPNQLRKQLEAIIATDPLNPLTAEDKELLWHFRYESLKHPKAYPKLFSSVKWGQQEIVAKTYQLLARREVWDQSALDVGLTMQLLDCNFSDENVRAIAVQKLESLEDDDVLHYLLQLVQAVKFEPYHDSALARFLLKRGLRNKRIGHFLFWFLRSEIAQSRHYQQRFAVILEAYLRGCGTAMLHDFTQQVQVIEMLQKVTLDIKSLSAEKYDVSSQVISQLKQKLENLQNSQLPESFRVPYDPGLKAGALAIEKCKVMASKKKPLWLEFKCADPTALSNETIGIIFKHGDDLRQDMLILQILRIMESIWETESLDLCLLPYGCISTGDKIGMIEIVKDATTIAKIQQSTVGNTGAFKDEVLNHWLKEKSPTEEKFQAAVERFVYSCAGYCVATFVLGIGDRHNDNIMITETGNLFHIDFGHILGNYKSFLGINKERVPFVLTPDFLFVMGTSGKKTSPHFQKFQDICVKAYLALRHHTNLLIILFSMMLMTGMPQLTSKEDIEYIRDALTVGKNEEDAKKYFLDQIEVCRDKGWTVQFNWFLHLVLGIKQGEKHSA

[10] = Efflux ratio of permeability […] in human Caco2/TC7 cells; assay type: ADME, cell-based
Summary of the method: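 Caco-2 TC7 clone cells grown as a monolayer; compound transport measured in both directions, apical to basolateral (A–B) and basolateral to apical (B–A); apparent permeability (Papp) read out, and efflux ratio derived from the two directional measurements.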

[11] = biological target: Serine/threonine-protein kinase mTOR (Homo sapiens, UniProt P42345); assay: Inhibition of mTOR

| Compound | metabolised at 20 min [1] | solubility thermodynamic at 16 h [2] | metabolised at 20 min [3] | IC50 [4] | IC50 (Cytochrome P450 3A4) | IC50 [5] | IC50 [6] | IC50 [7] | Papp [8] | IC50 [9] | Ratio [10] | IC50 [11] |
| --- | --- | --- | --- | --- | --- | --- | --- | --- | --- | --- | --- | --- |
| O=C(Cc1nc(N2CCOCC2)cc(=O)[nH]1)Nc1cccc(Cl)c1 | 22% | 9 µM (≈ 3.14 µg/mL) | 43% | 2.55 µM | > 40 µM | 33 nM | 278 nM | 100 nM | 0.8 ×10⁻⁶ cm/s | > 10 µM |  |  |
| COC(=O)c1cc(NC(=O)Cc2nc(N3CCOCC3)cc(=O)[nH]2)ccc1F |  |  |  | 8.14 µM |  | 175 nM | 4650 nM | 1740 nM |  | > 10 µM |  |  |
| COc1cc(NC(=O)Cc2nc(N3CCOCC3)cc(=O)[nH]2)ccc1F | 28% | 33 µM (≈ 12 µg/mL) | 71% | 3.46 µM | > 40 µM | 3 nM | 148 nM | 98 nM | 0.2 ×10⁻⁶ cm/s | > 10 µM |  |  |
| COc1cc(NC(=O)Cc2nc(N3CCOCC3)cc(=O)n2C)ccc1F |  |  |  | > 10 µM |  | 104 nM | 2400 nM | 100 nM |  | > 10 µM |  |  |
| Cc1ccccc1NC(=O)Cc1nc(N2CCOCC2)cc(=O)[nH]1 |  |  |  | > 10 µM |  | 236 nM | 4270 nM | 586 nM |  | > 10 µM |  |  |
| O=C(Cc1nc(N2CCOCC2)cc(=O)[nH]1)Nc1cccc(F)c1 | 21% |  | 55% | 6.22 µM |  | 81 nM | 1110 nM | 74 nM |  | > 10 µM |  |  |
| O=C(Cc1nc(N2CCOCC2)cc(=O)[nH]1)Nc1cccc(Br)c1 | 38% | 6 µM (≈ 2.36 µg/mL) | 75% | 1.91 µM | > 40 µM | 5 nM | 189 nM | 10 nM | 1.4 ×10⁻⁶ cm/s | > 10 µM | 26 |  |
| Cc1cc(NC(=O)Cc2nc(N3CCOCC3)cc(=O)[nH]2)ccc1F | 60% | 3 µM (≈ 1.04 µg/mL) | 91% | 0.831 µM | > 40 µM | 6 nM | 63 nM | 71 nM | 0.6 ×10⁻⁶ cm/s | 8.01 µM |  |  |
| O=C(Cc1nc(N2CCOCC2)cc(=O)[nH]1)Nc1ccc(Cl)cc1 |  |  |  | 2.27 µM |  | 398 nM | 2780 nM | 1420 nM |  | 5.09 µM |  |  |
| Cn1c(CC(=O)Nc2ccc(F)c(Br)c2)nc(N2CCOCC2)cc1=O |  |  |  | 7.61 µM |  | 387 nM | 2210 nM | 94 nM |  | > 10 µM |  |  |
| Cc1cccc(NC(=O)Cc2nc(N3CCOCC3)cc(=O)[nH]2)c1 | 54% | 3 µM (≈ 0.985 µg/mL) | 80% | 0.626 µM |  | 17 nM | 164 nM | 45 nM | 1.4 ×10⁻⁶ cm/s | 7.07 µM |  |  |
| Cn1c(CC(=O)Nc2ccc(F)c(F)c2)nc(N2CCOCC2)cc1=O |  |  |  | 8.51 µM |  | 262 nM | 1770 nM | 100 nM |  | > 10 µM |  |  |
| O=C(Cc1nc(N2CCOCC2)cc(=O)[nH]1)Nc1ccccc1F |  |  |  | > 10 µM |  | 142 nM | 2450 nM | 349 nM |  | > 10 µM |  |  |
| O=C(Cc1nc(N2CCOCC2)cc(=O)[nH]1)Nc1ccc(F)c(F)c1 | 11% | 3 µM (≈ 1.05 µg/mL) | 25% | 3.84 µM |  | 53 nM | 135 nM | 55 nM | 0.8 ×10⁻⁶ cm/s | > 10 µM |  |  |
| O=C(Cc1nc(N2CCOCC2)cc(=O)[nH]1)Nc1ccc(F)c(Br)c1 | 18% | 5 µM (≈ 2.06 µg/mL) | 42% | 4.14 µM | > 40 µM | 26 nM | 297 nM | 38 nM | 0.8 ×10⁻⁶ cm/s | 6.61 µM |  |  |
| O=C(Cc1nc(N2CCOCC2)cc(=O)[nH]1)Nc1ccc(F)cc1 | 27% | 45 µM (≈ 15 µg/mL) | 24% | 2.87 µM | > 40 µM | 13 nM | 86 nM | 31 nM | 0.6 ×10⁻⁶ cm/s | > 10 µM |  |  |
| COc1cccc(NC(=O)Cc2nc(N3CCOCC3)cc(=O)[nH]2)c1 | 47% | 38 µM (≈ 13.1 µg/mL) | 76% | 2.37 µM | > 40 µM | 15 nM | 611 nM | 47 nM | 0.3 ×10⁻⁶ cm/s | > 10 µM |  |  |
| Cn1c(CC(=O)Nc2ccc(F)cc2)nc(N2CCOCC2)cc1=O |  |  |  | > 10 µM |  | 244 nM | 1470 nM | 110 nM |  | > 10 µM |  |  |
| O=C(Cc1nc(N2CCOCC2)cc(=O)[nH]1)Nc1ccc(F)c([N+](=O)[O-])c1 |  |  |  | 4.35 µM |  | 47 nM | 3360 nM | 1260 nM |  | > 10 µM |  |  |
| O=C(Cc1nc(N2CCOCC2)cc(=O)[nH]1)Nc1ccccc1 | 4% | 73 µM (≈ 22.9 µg/mL) | 44% |  | > 40 µM |  |  | 68 nM | 0.5 ×10⁻⁶ cm/s | > 10 µM |  | > 10 µM |
| Cn1c(CC(=O)Nc2ccccc2)nc(N2CCOCC2)cc1=O |  |  |  | > 10 µM |  | 469 nM | 4290 nM | 340 nM |  | > 10 µM |  |  |
| O=C(Cc1nc(N2CCOCC2)cc(=O)[nH]1)Nc1ccc(F)c(Cl)c1 | 14% | 3 µM (≈ 1.1 µg/mL) | 40% | 1.9 µM |  | 2 nM | 137 nM | 19 nM | 0.8 ×10⁻⁶ cm/s | 6.71 µM |  |  |
